Test results published in article PMC8926318 (Iranian Journal of Biotechnology, 2021).

Tests used:
[1] = system: human colorectal cells; settings: cited from earlier work
[2] = system: human fibrosarcoma cells; settings: by inducing apoptosis; cited from earlier work
[3] = system: HepG2 (human liver cancer cell line); experiment: MTT cell viability assay, HepG2; type: cell-based; settings: HepG2 cells, 48 h, only at the highest concentration (1000 µM); for viability inhibition compared with the triazole compound (in words): Fig. 5; for inhibitory activity compared with ciprofloxacin (in words): Fig. 3
Summary of the method: (§1)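 Cells kept in RPMI1640 with 10% FBS, penicillin and streptomycin (100 µg.mL-1 each) at 37 °C, 5% CO2. Plated at 10⁴ cells/well for 24 h, then given test compound at 10, 100 or 1000 µM for 48 h. MTT (5 mg.mL-1 in PBS) added for 4 h at 37 °C. Formazan dissolved in DMSO for 20 min, read at 570 nm. At least triplicate; one-way ANOVA with Tukey post hoc.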

[4] = system: LNCaP (human prostatic carcinoma cell line); experiment: MTT cell viability assay, LNCaP; type: cell-based; settings: LNCaP cells, 48 h, 1000 µM, p<0.01
Summary of the method: as §1

| Substance | viability inhibition compared with the triazole compound (in words) [3] | inhibitory activity compared with ciprofloxacin (in words) [3] | also measured |
| --- | --- | --- | --- |
| LSGNK [C1] |  |  | anti-proliferative activity (in words) [1]: anti-proliferative agent |
| YIGSR [C2] |  |  | effect on tumor growth and metastasis (in words) [2]: inhibitory effect on tumor growth and metastasis |
| triazole-LSGNK [triazole-C1] | noticeable viable inhibition |  |  |
| triazole-YIGSR [triazole-C2] | noticeable viable inhibition |  | toxicity compared with unconjugated congener (in words) [4]: more significant |
| ciprofloxacin-YIGSR [Cipro-C2] |  | more inhibitory activity |  |
| ciprofloxacin-LSGNK [Cipro-C1] |  | more inhibitory activity |  |
